In ChEMBL document CHEMBL3784969, “Pharmacokinetics of flutamide in patients with renal insufficiency” (Br J Clin Pharmacol, 1999):

Legend:
Homo sapiens [1] = experiment: AUC (0 to infinity) in patient (7 patients) with renal insufficiency at 250 mg, po assessed as hydroxy flutamide administered as single dose by gas chromatography; type: ADME, organism-based; set-up: dose 250 mg, route oral, time infinity; settings: in vivo
Homo sapiens [2] = experiment: Tmax in patient (4 patients) with renal insufficiency assessed as hydroxy flutamide at 250 mg, po administered as single dose by gas chromatography; type: ADME, organism-based; settings: in vivo
Outline: (§1)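 Males grouped by 24 h CLcr normalised to body surface area (>80, 50–80, 30–49, 5–29 ml min−1 1.73 m−2), fasted 10 h pre-dose and 4 h post-dose, given a single oral 250 mg flutamide dose. Plasma sampled 0–96 h; urine collected in blocks to 96 h. Flutamide and hydroxyflutamide measured by GC with electron-capture detection. Renal CL = Ae(0,96 h)/AUC(0,96 h); t1/2 = 0.693/λz.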

[3] = Drug excretion in urine of patient (4 patients) with renal insufficiency at 250 mg, po administered as single dose by gas chromatography; type: ADME, organism-based; settings: human, in vivo; outline: as §1
[4] = Drug excretion in urine of patient (4 patients) with renal insufficiency assessed as hydroxy flutamide at 250 mg, po administered as single dose by gas chromatography; type: ADME, organism-based; settings: human, in vivo; outline: as §1
[5] = Tmax in patient (4 patients) with renal insufficiency at 250 mg, po administered as single dose by gas chromatography; type: ADME, organism-based; settings: human, in vivo; outline: as §1
[6] = Tmax in patient (6 patients) with renal insufficiency at 250 mg, po administered as single dose by gas chromatography; type: ADME, organism-based; settings: human, in vivo; outline: as §1
Homo sapiens [7] = experiment: AUC (0 to infinity) in patient (3 patients) with renal insufficiency at 250 mg, po assessed as hydroxy flutamide administered as single dose by gas chromatography; type: ADME, organism-based; set-up: dose 250 mg, time infinity, route oral; settings: in vivo
Homo sapiens [8] = experiment: Cmax in patient (4 patients) with renal insufficiency assessed as hydroxy flutamide at 250 mg, po administered as single dose by gas chromatography; type: ADME, organism-based; set-up: dose 250 mg, route oral; settings: in vivo
[9] = AUC (0 to 96 hrs) in patient (6 patients) with renal insufficiency at 250 mg, po administered as single dose by gas chromatography; type: ADME, organism-based; set-up: dose 250 mg, time < 96 hr, route oral; settings: human, in vivo
Homo sapiens [10] = experiment: Cmax in patient (6 patients) with renal insufficiency assessed as hydroxy flutamide at 250 mg, po administered as single dose by gas chromatography; type: ADME, organism-based; set-up: dose 250 mg, route oral; settings: in vivo
[11] = Drug excretion in urine of patient (3 patients) with renal insufficiency assessed as hydroxy flutamide at 250 mg, po administered as single dose by gas chromatography; type: ADME, organism-based; settings: human, in vivo; outline: as §1
[12] = AUC (0 to 96 hrs) in patient (7 patients) with renal insufficiency at 250 mg, po administered as single dose by gas chromatography; type: ADME, organism-based; set-up: dose 250 mg, time < 96 hr, route oral; settings: human, in vivo
[13] = Drug excretion in urine of patient (6 patients) with renal insufficiency assessed as hydroxy flutamide at 250 mg, po administered as single dose 4 hrs prior to hemodialysis treatment measured at starting time of dialysis and post dialysis treatment by gas chromatography; type: ADME, organism-based; settings: human, in vivo
Outline: (§2)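 Group V haemodialysis males (CLcr <5 ml min−1 1.73 m−2). Single oral 250 mg flutamide (two 125 mg capsules) right after HD; after 14-day washout, same dose 4 h before HD lasting 2–4 h. Venous samples to 48 h, arterial/venous during HD, dialysate in hourly blocks. GC with 63Ni electron-capture detection. CL(HD) = dialysate Ae(HD)/arterial AUC(HD); renal CL = Ae(0,48)/AUC(0,48 h).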

Homo sapiens [14] = experiment: Tmax in patient (3 patients) with renal insufficiency assessed as hydroxy flutamide at 250 mg, po administered as single dose by gas chromatography; type: ADME, organism-based; settings: in vivo; outline: as §1
[15] = Drug excretion in dialysate of patient with renal insufficiency at 250 mg, po administered first dose followed by 14 days wash out period and administered second dose 4 hrs prior to hemodialysis measured during hemodialysis treatment by gas chromatography; type: ADME, organism-based; settings: human, in vivo; outline: as §2
Homo sapiens [16] = experiment: Cmax in patient (6 patients) with renal insufficiency assessed as hydroxy flutamide at 250 mg, po administered as single dose 4 hrs prior to hemodialysis treatment measured at starting time of dialysis and post dialysis treatment by gas chromatography; type: ADME, organism-based; set-up: dose 250 mg, route oral; settings: in vivo
Homo sapiens [17] = experiment: Renal clearance in patient (6 patients) with renal insufficiency assessed as hydroxy flutamide at 250 mg, po administered as single dose by gas chromatography; type: ADME, organism-based, Kidney; settings: in vivo; outline: as §1
Homo sapiens [18] = experiment: AUC (0 to 96 hrs) in patient (7 patients) with renal insufficiency at 250 mg, po assessed as hydroxy flutamide administered as single dose by gas chromatography; type: ADME, organism-based; set-up: time < 96 hr, dose 250 mg, route oral; settings: in vivo
[19] = Renal clearance in patient (6 patients) with renal insufficiency at 250 mg, po administered as single dose by gas chromatography; type: ADME, organism-based, Kidney; settings: human, in vivo; outline: as §1
Homo sapiens [20] = experiment: Tmax in patient (7 patients) with renal insufficiency assessed as hydroxy flutamide at 250 mg, po administered as single dose by gas chromatography; type: ADME, organism-based; settings: in vivo; outline: as §1
[21] = AUClast in patient (3 patients) with renal insufficiency at 250 mg, po administered as single dose by gas chromatography; type: ADME, organism-based; set-up: dose 250 mg, time 0 - last, route oral; settings: human, in vivo
[22] = Drug excretion in urine of patient (7 patients) with renal insufficiency at 250 mg, po administered as single dose by gas chromatography; type: ADME, organism-based; settings: human, in vivo; outline: as §1
Homo sapiens [23] = experiment: AUC (0 to 24 hrs) in patient (6 patients) with renal insufficiency assessed as hydroxy flutamide at 250 mg, po administered as single dose by gas chromatography; type: ADME, organism-based; set-up: time < 24 hr, dose 250 mg, route oral; settings: in vivo
Homo sapiens [24] = experiment: Clearance in patient (6 patients) with renal insufficiency assessed as hydroxy flutamide at 250 mg, po administered as single dose 4 hrs prior to hemodialysis treatment measured during dialysis treatment by gas chromatography; type: ADME, organism-based; settings: in vivo; outline: as §2
[25] = Drug recovery in dialysate of patient (6 patients) with renal insufficiency assessed as hydroxy flutamide at 250 mg, po administered as single dose 4 hrs prior to hemodialysis treatment measured during dialysis treatment by gas chromatography; type: ADME, organism-based; settings: human, in vivo; outline: as §2
[26] = Plasma protein binding in healthy geriatric volunteer by equilibrium dialysis method; type: ADME, cell-free; settings: human, read-out: PPB
Homo sapiens [27] = experiment: AUClast in patient (4 patients) with renal insufficiency at 250 mg, po assessed as hydroxy flutamide administered as single dose by gas chromatography; type: ADME, organism-based; set-up: dose 250 mg, time 0 - last, route oral; settings: in vivo
Homo sapiens [28] = experiment: Tmax in patient (6 patients) with renal insufficiency assessed as hydroxy flutamide at 250 mg, po administered as single dose by gas chromatography; type: ADME, organism-based; settings: in vivo; outline: as §1
[29] = AUC (0 to 24 hrs) in patient (4 patients) with renal insufficiency at 250 mg, po administered as single dose by gas chromatography; type: ADME, organism-based; set-up: dose 250 mg, time < 24 hr, route oral; settings: human, in vivo
Homo sapiens [30] = experiment: Terminal half life in patient (7 patients) with renal insufficiency assessed as hydroxy flutamide at 250 mg, po administered as single dose by gas chromatography; type: ADME, organism-based; settings: in vivo; outline: as §1
Homo sapiens [31] = experiment: Renal clearance in patient (7 patients) with renal insufficiency assessed as hydroxy flutamide at 250 mg, po administered as single dose by gas chromatography; type: ADME, organism-based, Kidney; settings: in vivo; outline: as §1
Homo sapiens [32] = experiment: Terminal half life in patient (6 patients) with renal insufficiency assessed as hydroxy flutamide at 250 mg, po administered as single dose 4 hrs prior to hemodialysis treatment measured at starting time of dialysis and post dialysis treatment by gas chromatography; type: ADME, organism-based; settings: in vivo; outline: as §2
[33] = AUC (0 to 24 hrs) in patient (3 patients) with renal insufficiency at 250 mg, po administered as single dose by gas chromatography; type: ADME, organism-based; set-up: time < 24 hr, dose 250 mg, route oral; settings: human, in vivo
[34] = Tmax in patient (7 patients) with renal insufficiency at 250 mg, po administered as single dose by gas chromatography; type: ADME, organism-based; settings: human, in vivo; outline: as §1
[35] = AUC (0 to 96 hrs) in patient (3 patients) with renal insufficiency at 250 mg, po administered as single dose by gas chromatography; type: ADME, organism-based; set-up: time < 96 hr, dose 250 mg, route oral; settings: human, in vivo

`CC(C)C(=O)Nc1ccc([N+](=O)[O-])c(C(F)(F)F)c1` [FLUTAMIDE] gave an AUC (Homo sapiens [1]) of 4993 ng·h/mL, a Tmax (Homo sapiens [2]) of 3 h and a Drug excretion [3] of 30 µg. For the same molecule, the Drug excretion [4] was 92 µg, the Tmax [5] was 1 h and the Tmax [6] was 1.4 h. For the same molecule, the AUC (Homo sapiens [7]) was 6907 ng·h/mL, the Cmax (Homo sapiens [8]) was 874 ng/mL and the AUC(0-t) at 96 h [9] was 96.4 ng·h/mL. For the same molecule, the Cmax (Homo sapiens [10]) was 1070 ng/mL, the Drug excretion [11] was 132 µg and the AUC(0-t) at 96 h [12] was 59.8 ng·h/mL. It also gave a Drug excretion [13] of 5 µg, a Tmax (Homo sapiens [14]) of 3 h and a Drug excretion [15] of 1158 µg. For the same molecule, the Cmax (Homo sapiens [16]) was 869 ng/mL, the CL (Homo sapiens [17]) was 0.36 mL/min and the AUC (Homo sapiens [18]) was 4993 ng·h/mL. The CL renal [19] was 7.1 mL/min, the Tmax (Homo sapiens [20]) was 2.3 h and the AUC(0-t) [21] was 74 ng·h/mL. The Drug excretion [22] was 39 µg, the AUC (Homo sapiens [23]) was 5132 ng·h/mL and the CL (Homo sapiens [24]) was 21 mL/min. The Drug recovery [25] was 1.2 mg, the fraction unbound [26] was less than 0.06 and the AUClast (Homo sapiens [27]) was 6435 ng·h/mL. The Tmax (Homo sapiens [28]) was 1.9 h, the AUC(0-t) at 24 h [29] was 107 ng·h/mL and the “beta t1/2” value (Homo sapiens [30]) was 7.1 h. For the same molecule, the CL (Homo sapiens [31]) was 0.3 mL/min, the “beta t1/2” value (Homo sapiens [32]) was 8 h and the AUC(0-t) at 24 h [33] was 98 ng·h/mL. For the same molecule, the Tmax [34] was 1.7 h and the AUC(0-t) at 96 h [35] was 98 ng·h/mL.
